# Only some compounds are listed: those with a hit (about 2.1% of all), similar ones and a draw of the others.
# RBBP9 inhibitor – blocks human serine hydrolase RBBP9; O75884; recombinant RBBP9, FP-Rh probe fluorescence polarization; inhibition, % at 7.94 µM; actives 0.2% (n = 220,000);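 active = inhibition above the campaign mean of all tested compounds plus 3 SD, cut at about 14% in these data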
# Target sequence (O75884 whole entry, looked up): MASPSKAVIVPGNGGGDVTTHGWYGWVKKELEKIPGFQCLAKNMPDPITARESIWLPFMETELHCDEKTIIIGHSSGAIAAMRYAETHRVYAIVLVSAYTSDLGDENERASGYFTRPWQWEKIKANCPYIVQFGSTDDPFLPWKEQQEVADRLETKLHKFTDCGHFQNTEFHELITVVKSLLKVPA
#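 Controls: DMSO-treated enzyme wells and wells lacking RBBP9 | Material: RBBP9 protein | Technique: Fluorescence polarization | Replication: Single well per compound, no replicates | Buffer or medium: Tris-NaCl-Pluronic buffer, pH 8.0 | Timing: 30 min compound preincubation, 45 min probe labeling, 25 °C | Read-out basis: Percent inhibition from mP, scaled between DMSO and no-protein wells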
# Arbovirus anti – arbovirus infection inhibition. arbovirus infection cell-based antiviral screen. inhibition, % at 10 µM. actives 0.37% (n = 200,000); in the data active = inhibition above about 30%
# Ins promoter up – MIN6 insulin promoter up-regulation; MIN6 insulin promoter-GFP reporter, high-content imaging; stronger effect = higher value; z-score at 5 µM; actives 0.3% (n = 190,000); AID 1625;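 active = z-score above 3 at 5 µM with at least 500 cells counted in the well; inconclusive = wells under 500 cells, flagged as cytotoxic or low count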
# INS promoter inh – TRM-6 insulin promoter activity inhibition. TRM-6 cells, insulin promoter-eGFP reporter, imaging; reporter expression induced with tamoxifen. inhibition, % at 2 µM. actives 0.9% (n = 130,000);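 active = inhibition above the mean plus 3 SD, with well images judged a real hit on visual review, cut at about 60% in these data, passing the limit was not always enough; inconclusive = inhibition over the cutoff but images rejected on review; inactive = inhibition not above the cutoff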
# Autophagy mod – alters autophagy in cells; calls only at 10 µM (by protocol); MEF GFP-LC3 puncta imaging; test concentration mostly 10 µM; actives 0.98% (n = 190,000);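 active = percentage of spot-positive cells more than 3 SD above its plate mean, without a fluorescence outlier flag or 80% toxicity; inconclusive = no clear call, values can overlap the other calls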
# PKD1 inh – blocks activity of human protein kinase D1; PKD1 kinase fluorescence polarization assay; inhibition, % (no concentration beside the values); actives 0.056% (n = 200,000); AID 797; in the data active = inhibition above about 50%
# Numbers stand for hits; 0 = inactive; ? = inconclusive; - = no result given; + = active, no number.
SMILES,RBBP9 inhibitor,Arbovirus anti,Ins promoter up,INS promoter inh,Autophagy mod,PKD1 inh
CC(C)(C)C(=O)NC1(C(F)(F)F)N=C2SCCN2C1=O (stereo not given),0,0,-,0,0,0
Nc1cc(=O)[nH]n1C1CCCCC1,0,0,0,-,+,0
CCNC(=O)N1CCOCC1,0,0,0,86,0,0
CC(=O)Nc1ccc(NC(=O)C(C)OC(=O)CCC(=O)c2ccc(F)cc2)cc1 (stereo not given),0,0,0,0,0,0
Cc1cc(SCC(=O)NN=C2CCN(C(C)C)CC2)c(C)cc1Br,0,0,0,0,0,0
Cc1ccc(S(=O)(=O)NCCCNC(=O)N2CCOCC2)cc1,0,0,0,0,+,0
CCOc1ccc(C(=O)Nc2cccc(C(=O)O)c2)cc1Cl,0,0,0,-,0,0
COCCn1c(=NC(=O)c2cc(-c3cccs3)nc3ccccc23)sc2cc(S(N)(=O)=O)ccc21,0,0,0,0,0,0
O=C(NCCc1ccc(F)cc1)N1CCOCC1,0,0,0,83,0,0
Oc1ccc(Br)cc1-c1cc(-c2ccc(Cl)cc2)n[nH]1,0,74,0,0,0,0
CCCc1nccn1S(=O)(=O)c1cc(OC)ccc1OC,0,0,0,75,0,0
CC(C)c1ccc(-n2c(-c3ccccc3)c[n+]3c2CCc2ccccc2-3)cc1,0,0,?,0,+,0
Cc1cccc(OCCCCNCc2ccccc2)c1,0,0,-,-,0,0
C=CCn1c(=NC(=O)c2cc(-c3cccs3)nc3ccccc23)sc2cc(S(N)(=O)=O)ccc21,0,0,9,0,0,0
Cc1cc(N2CCN(c3nc(N4CCOCC4)nc4ccccc34)CC2)c2ccccc2n1,0,-,-,0,+,0
Cc1cccnc1NC1CCCCC1,0,0,0,78.6,0,0
O=C1CN(c2ccc(Cl)cc2)C2(CCCCC2)S1,0,0,0,0,0,0
Cc1cc(NCCCn2ccnc2)n2nc(-c3ccc(F)cc3)cc2n1,0,0,0,-,0,0
Cc1cc(Nc2ccc(Cl)cc2)nc(N)n1,0,0,-,0,0,0
Cc1nc2c(oc3ccccc32)c(=O)o1,0,0,4.2,0,0,0
CCCn1c(SCC(=O)NC2CCCCC2)nnc1-c1ccncc1,0,0,3.1,0,0,0
CCNC(=O)c1oc2c(c1C)C(=O)CC(C)(C)C2,0,0,-,0,0,0
COC(=O)/C(=C1/Oc2cc(C)oc(=O)c2S1)C(F)(F)F,0,0,0,-,+,0
O=C(/C=C/c1ccc(-c2ccccc2[N+](=O)[O-])o1)c1ccco1,0,0,0,-,0,0
Cc1c(C(=O)NCc2cccnc2)oc2c1C(=O)CC(C)(C)C2,0,0,0,79,0,0
SMILES,RBBP9 inhibitor,Arbovirus anti,Ins promoter up,INS promoter inh,Autophagy mod,PKD1 inh
C=CCNc1nc(SCC=C)nc2ccsc12,0,0,0,83,0,0
CCc1cc2c(CN3CCN(CCO)CC3)cc(=O)oc2cc1O,0,0,3.6,0,0,0
CC/C(=N/Nc1ccccc1)c1cnnc(-c2ccccc2)n1,0,0,0,0,+,0
Oc1ccc(Br)cc1-c1cc(-c2ccccc2)n[nH]1,0,36,-,0,0,0
CCn1c(CC(=O)Nc2ccc(Cl)c(Cl)c2)nnc1SCc1ccc(C)cc1,0,0,0,-,0,0
COc1c(S(=O)(=O)NCCCN2CCOCC2)ccc(Cl)c1Cl,0,-,0,-,-,-
CC(C)N1CC(C(=O)Nc2nc3ccccc3s2)CC1=O (stereo not given),0,0,-,75,0,0
Cc1ccc2sc(NNC(=O)c3cc(-c4cccs4)nc4ccccc34)nc2c1C,0,0,0,0,0,0
CCC(=O)NCCCCCCCCCNC(=O)CC,0,0,0,0,0,0
COc1ccc(NC(=S)NC(NC(C)=O)C(Cl)(Cl)Cl)c([N+](=O)[O-])c1 (stereo not given),0,0,0,-,0,0
COC(CNC(=O)c1ccc(Cn2c(=S)[nH]c3cc4c(cc3c2=O)OCO4)cc1)OC,0,0,3.5,0,0,0
CC(NC(=O)c1cccs1)c1nnc(SCc2ccc(Cl)cc2Cl)n1C (stereo not given),0,77,0,-,0,0
Cn1c(Cn2cnc(Cl)c2Cl)nc2ccccc21,0,0,0,0,0,0
CCOC(=O)c1ccc(NC(=O)CSC(=S)N2CCOCC2)cc1,0,0,0,0,+,0
O=C(Nc1ccc2[nH]c(=S)sc2c1)Nc1ccccc1F,0,-,0,-,-,-
O=c1oc(-c2cccs2)nc2ccc(Br)cc12,0,46,0,0,0,0
COc1ccc(-c2nc(C#N)c(N3CCC(C(N)=O)CC3)o2)cc1OC,0,0,0,75,0,0
CC(C)C(=O)Nc1ccc2c(c1)nc1n2CCSC1,0,0,0,76,0,0
COc1ccc(C(=O)Nc2cccc(C(=O)NCc3ccco3)c2)cc1,0,0,-,66.7,0,0
COc1cccc(-n2nc(C#N)c(Cl)cc2=O)c1,0,0,0,0,+,0
COc1ccc(CCNC(=O)CSc2ncn[nH]2)cc1,0,0,0,86,0,0
Cc1ccccc1NC(=O)Cn1nc(-c2ccccc2)nc1-c1ccccc1,0,0,0,-,0,0
Cc1ccc(NC(=O)/C(=C\c2ccc([N+](=O)[O-])cc2)NC(=O)c2ccccc2)cc1,0,0,-,0,0,0
O=C(OCC(=O)N1CCN(C(=O)c2ccco2)CC1)c1ccccc1O,0,0,-,0,0,0
Cc1ccc2nc(NC(=O)C3CCCN(S(=O)(=O)c4cccc5nonc45)C3)sc2c1 (stereo not given),0,-,0,-,-,-
SMILES,RBBP9 inhibitor,Arbovirus anti,Ins promoter up,INS promoter inh,Autophagy mod,PKD1 inh
CCCCNC(=O)NCCN1CCOCC1,0,-,0,-,-,-
CCOc1ccccc1-c1c2cc(O)c(=O)cc-2oc2cc(O)c(O)cc12,0,0,8.1,-,0,0
COCCn1c(SCC(=O)Nc2ccccc2C)nc2c(oc3ccccc32)c1=O,0,0,0,-,0,0
CCOC(=O)c1oc2c(c1C)/C(=N/O)CCC2,0,0,-,88,0,0
CCN(CC)C(=O)CSC1=Nc2ccccc2C2=NC(c3ccccc3)C(=O)N12 (stereo not given),0,0,0,0,0,0
O=C(CSc1ccccn1)Nc1nc2ccccc2s1,0,0,0,0,0,0
CCC1CCCCN1CCCNC(=O)c1cn(CC(C)C)c(=O)c2cc(OC)c(OC)cc12 (stereo not given),0,0,-,0,0,0
CC1=NN(c2ccccc2)C(=O)/C1=C\N1CC(C)OC(C)C1 (stereo not given),0,0,0,0,0,0
COc1ccc(-c2cn3ccc4ccccc4c3n2)cc1,0,0,0,77,0,0
